# Experimental data of several laboratories.
# Target: Maternal embryonic leucine zipper kinase (MELK, Homo sapiens, UniProt Q14680)
Compound,assay,conditions,endpoint,value
COc1cc(Nc2ncc(F)c(Nc3ccc4c(n3)NC(=O)C(C)(C)O4)n2)cc(OC)c1OC,"binding, competition with immobilised ligand",10 µM,inhibition,71%
Cn1cc(-c2cccc(N3CCc4c(sc5c4CC(C)(C)C5)C3=O)c2CO)cc(Nc2ccncn2)c1=O,"enzyme activity, inhibitor",1 µM,inhibition,5%
O=c1[nH]c2ccccc2n1C1CCN(Cc2ccc(-c3[nH]c4cc5ncnc5cc4nc3-c3ccccc3)cc2)CC1,cell-free assay,0.5 µM,remaining signal,110%
N#CC1(c2ccccn2)CCN(Cc2cc(C(=O)O)c(=O)n3ccccc23)CC1,"cell-free assay, competition with immobilised ligand",1 µM,remaining binding,55%
Cc1nn(C)cc1-c1nc2c(N3CCN(Cc4ccc(Cl)cc4)CC3)c(Cl)cnc2[nH]1,"binding, competition with immobilised ligand",1 µM,remaining binding,100%
COc1ncccc1-c1cnn2ccc(N3CCN(C(=O)OC(C)C)CC3)nc12,"binding, competition with immobilised ligand",1 µM,remaining binding,97%
Cn1cc(-c2cc(F)cc(N3CCn4c(cc5c4CCCC5)C3=O)c2CO)cc(Nc2ccc(N3CCN(C4COC4)CC3)cn2)c1=O,"enzyme activity, inhibitor",0.1 µM,inhibition,16%
Cn1cncc1[C@@](O)(COc1ccc(C#N)cc1-c1ccc(OC(F)(F)F)cc1)c1ccc(C#N)cc1,"cell-free assay, competition with immobilised ligand",1 µM,remaining binding,79%
CC(C)(C)c1cc(C=C(C#N)C#N)cc(Br)c1O,"enzyme activity, inhibitor",0.5 µM,remaining activity,91.6%
